Assay results of several laboratories.
Each line is one published result; the experiments were not run side by side. pEC50, pIC50: −log10 of the molar value.
Cell line: A-375
Effect on: cell growth or viability

| SMILES | test | conditions | quantity | result |
| --- | --- | --- | --- | --- |
| O=C(O)c1cc(O)c(O)c(O)c1 | MTT |  | pIC50 | 4.73 |
| CN(C)CCOc1ccc(-c2nc(-c3ccncc3)c(-c3ccc4c(c3)CC/C4=N\O)[nH]2)cc1 |  |  | pEC50 | 7.52 |
| CC(C)C[C@H](NC(=O)[C@H](Cc1ccccc1)NC(=O)c1cnccn1)B(O)O | ATP luminescence |  | pIC50 | 7.96 |
| CNC(=O)c1cc(Oc2ccc(NC(=O)Nc3ccc(Cl)c(C(F)(F)F)c3)cc2)ccn1 |  |  | pEC50 | 5.40 |
| COc1cc(C(=O)c2csc(-c3ccccc3)n2)cc(OC)c1OC | SRB | 96 h | pIC50 | 7.55 |
| COc1cc(Nc2nccc(-c3cnn4nc(OC)ccc34)n2)cc(C(F)(F)F)c1 | ATP luminescence |  | pIC50 | 7.01 |
| CNc1nc2ccccc2n2c(-c3cccc(OC)c3)cnc12 | neutral red | 96 h | pIC50 | 6.64 |
| Cn1nccc1Nc1nccc(-c2cc3c(s2)C(C)(C)N(CCN2CCOCC2)C3=O)n1 | resazurin | 96 h | pIC50 | 6.46 |
| CC(=O)c1ccc(N=Nc2c(C(=O)O)cc(O)c(O)c2O)cc1 | MTT |  | pIC50 | 4.89 |
| Cn1nccc1Nc1nccc(-c2ccn([C@H](CO)c3ccc(Cl)c(F)c3)c(=O)c2)n1 | resazurin | 96 h | pIC50 | 6.89 |
| O=C(O)/C=C/c1ccc(O)c(O)c1 | MTT |  | pIC50 | 5.32 |
